9 molecules from ChEMBL document CHEMBL1782008, “Paraminabeolides A-F, cytotoxic and anti-inflammatory marine withanolides from the soft coral Paraminabea acronocephala” (J Nat Prod, 2011) can be followed below.

For series [1], the system named is RAW264.7. The series can be described thus: Antiinflammatory activity in mouse RAW264.7 cells assessed as inhibition of LPS-induced COX2 protein expression at 10 uM by Western blotting analysis. It is filed as functional. The procedure, abridged: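 RAW264.7 macrophages (ATCC) stimulated with LPS and treated at 10 μM. iNOS and COX-2 protein levels were quantified by immunoblot and expressed as % of LPS-only control cells (100%). Means ± SEM, n = 6.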
For orientation: Immunoblotting shows a protein as a band on a membrane.

The test system of the next series is HepG2. Put plainly: Cytotoxicity against human HepG2 cells by MTT assay. It is filed as functional, cell-based. Background: Tetrazolium assays rely on reduction of a dye to a coloured formazan, in cell work by metabolically active cells.
A further series relates to MCF7. The series can be described thus: Cytotoxicity against human MCF7 cells by MTT assay. It is filed as functional, cell-based.
The test system of series [2] is RAW264.7. The series can be described thus: Antiinflammatory activity in mouse RAW264.7 cells assessed as residual LPS-induced iNOS protein level at 10 uM by Western blotting analysis.
The next series has as its system MDA-MB-231. Put plainly: Cytotoxicity against human MDA-MB-231 cells by MTT assay. Format: functional, cell-based.
Series [3] in a line: Cytotoxicity against human Hep3B cells by MTT assay. Format: functional, cell-based, Hep 3B2.
The test system of series [4] is beta-actin protein expression. The series can be described thus: Toxicity in mouse RAW264.7 cells assessed as inhibition of beta-actin protein expression at 10 uM by Western blotting analysis; values are per cent of control.

`CC1=C(C)C(=O)O[C@@H]([C@@H](C)[C@H]2CC[C@H]3[C@@H]4CCC5=CC(=O)C=C[C@]5(C)[C@H]4CC[C@]23C)C1` [MINABEOLIDE 1]: the COX-2 expression (% of LPS control) at 10 µM in the series with RAW264.7 [1] is 18.3%. Also, the 50% inhibitory concentration (IC50) was determined as 5.2 µM in the series on HepG2 and 18.7 µM in the series on MCF7. Besides, the residual iNOS protein level at 10 µM in the series with RAW264.7 [2] stood at 9.6%.

Consider `C[C@H]([C@H](O)[C@@H]1OC(=O)[C@H](C)[C@@H]1C)[C@H]1CC[C@H]2[C@@H]3CCC4=CC(=O)C=C[C@]4(C)[C@H]3CC[C@]12C` [PARAMINABEOLIDE D], for which, in the series with RAW264.7 [2], the residual iNOS protein level at 10 µM worked out at 43.3%.

Take `CC(=O)OC[C@]12CC[C@H]3[C@@H](CCC4=CC(=O)C=C[C@@]43C)[C@@H]1CC[C@@H]2[C@H](C)[C@H]1C[C@H](C)[C@H](C)C(=O)O1` [PARAMINABEOLIDE B]: the 50% inhibitory concentration (IC50) stood at 19.3 µM with MDA-MB-231 and 14.9 µM in the series on MCF7. In the series with RAW264.7 [2], the residual iNOS protein level at 10 µM is 7.3%.

On to `CC(=O)OC[C@]12CC[C@H]3[C@@H](CCC4=CC(=O)C=C[C@@]43C)[C@@H]1CC[C@@H]2[C@H](C)[C@H](O)[C@@H]1OC(=O)[C@H](C)[C@H]1C` [PARAMINABEOLIDE C], for which the residual iNOS protein level at 10 µM in the series on RAW264.7 [2] came to 37.9%.

For the molecule `C[C@@H]([C@H]1CC[C@H]2[C@@H]3CCC4=CC(=O)C=C[C@]4(C)[C@H]3CC[C@]12C)[C@H]1CC[C@H](C)C(=O)O1` [MINABEOLIDE 4], the COX-2 expression (% of LPS control) at 10 µM with RAW264.7 [1] was 22.4%. For the same molecule, the residual iNOS protein level at 10 µM in the series with RAW264.7 [2] was 23.2%.

For the molecule `COc1cccc2c1C(=O)c1c(O)c3c(c(O)c1C2=O)C[C@@](O)(C(=O)CO)C[C@@H]3O[C@H]1C[C@H](N)[C@H](O)[C@H](C)O1` [DOXORUBICIN], in series [3], 0.7 µM corresponded to half-maximal inhibition (IC50).

As for `CC(=O)OC[C@]12CC[C@H]3[C@@H](CCC4=CC(=O)C=C[C@@]43C)[C@@H]1CC[C@@H]2[C@H](C)[C@H]1CC[C@H](C)C(=O)O1` [MINABEOLIDE 5], the COX-2 expression (% of LPS control) at 10 µM in the series on RAW264.7 [1] was 31.3%. The residual iNOS protein level at 10 µM with RAW264.7 [2] was 6.3%.

Take `CC1=C(C)C(=O)O[C@@H]([C@@H](C)[C@H]2CC[C@H]3[C@@H]4CCC5=CC(=O)C=C[C@]5(C)[C@H]4CC[C@]23C=O)C1` [PARAMINABEOLIDE A]: the midpoint of inhibition in the series on HepG2, the IC50, lay at 8 µM. In addition, in the series on RAW264.7 [2], the residual iNOS protein level at 10 µM came to 11%. The residual activity at 10 µM in series [4] amounted to 66.5%.

For `CC(=O)OC[C@]12CC[C@H]3[C@@H](CCC4=CC(=O)C=C[C@@]43C)[C@@H]1CC[C@@H]2[C@H](C)[C@H]1CC(C)=C(C)C(=O)O1` [MINABEOLIDE 2], the COX-2 expression (% of LPS control) at 10 µM in the series with RAW264.7 [1] was 51.2%. The residual iNOS protein level at 10 µM in the series with RAW264.7 [2] was 45.7%.

A word on the IC50: it is the concentration at which inhibition is half-maximal. Low values mean greater potency in that assay, high ones weaker potency in that assay. As a reminder, the residual activity is what remains of the control signal, in per cent.
